Assay results published in ChEMBL document CHEMBL1158066, “Phytochemical constituents from Salsola tetrandra” (J Nat Prod, 2006).
In brackets after ≈: the same amount, converted by molar mass.

Assays:
Pseudomonas aeruginosa = test: Antibacterial activity against Pseudomonas aeruginosa ATCC 27853 by microdilution method; assay type: functional
Procedure, shortened: (§1)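 Liquid-medium broth microdilution. Strains kept at -70 °C in glycerol Mueller-Hinton broth; fresh subcultures used for each run. Final inoculum (1-5) × 10^5 cfu/mL. MIC taken as the lowest concentration preventing visible growth. MBC taken as the concentration killing ≥99.9% of the initial inoculum, confirmed by subculturing dilutions onto TSA agar at 30 °C for 18-24 h.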

[1] = system: Staphylococcus epidermidis; test: Antibacterial activity against Staphylococcus epidermidis NCIMB 8853 by microdilution method; assay type: functional; procedure, shortened: as §1
Staphylococcus aureus = test: Antibacterial activity against Staphylococcus aureus ATCC 29213 by microdilution method; assay type: functional; procedure, shortened: as §1
Micrococcus luteus = test: Antibacterial activity against sMicrococcus luteus NCIMB 8166 by microdilution method; assay type: functional; procedure, shortened: as §1
Escherichia coli = test: Antibacterial activity against sEscherichia coli ATCC 35218 by microdilution method; assay type: functional; procedure, shortened: as §1
[2] = Toxicity against Artemia salina; assay type: organism-based; conditions: in vivo, read-out: ED50 (the source's name)
Procedure, shortened: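 Brine shrimp lethality bioassay; the endpoint is death, reported as ED50 in µM.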

| SMILES | MIC (Pseudomonas aeruginosa) [mg/L] | MBC [1] [mg/L] | MIC [1] [mg/L] | MBC (Staphylococcus aureus) [mg/L] | MIC (Staphylococcus aureus) [mg/L] | MBC (Micrococcus luteus) [mg/L] | MIC (Micrococcus luteus) [mg/L] | MBC (Escherichia coli) [mg/L] | MIC (Escherichia coli) [mg/L] | LC50 [2] [µM] |
| --- | --- | --- | --- | --- | --- | --- | --- | --- | --- | --- |
| COc1cc(/C=C/C(=O)NC[C@@H](O)c2ccc(O)cc2)ccc1O | > 700 | > 700 | 600 (≈ 1820 µM) | 600 (≈ 1820 µM) | 200 (≈ 607 µM) | 700 (≈ 2130 µM) | 400 (≈ 1210 µM) | 700 (≈ 2130 µM) | 400 (≈ 1210 µM) | – |
| CCCCCC(O)C(O)/C=C/C(O)CCCCCCCC(=O)O (centres undefined) | > 700 | > 700 | 600 (≈ 1820 µM) | > 700 | 500 (≈ 1510 µM) | 500 (≈ 1510 µM) | 400 (≈ 1210 µM) | – | > 700 | – |
| COc1cc(O[C@@H]2O[C@H](CO)[C@@H](O)[C@H](O)[C@H]2O)cc(OC)c1OC | > 700 | > 700 | 600 (≈ 1730 µM) | > 700 | 700 (≈ 2020 µM) | > 700 | 500 (≈ 1440 µM) | – | > 700 | 28.9 |
| C=C[C@](C)(CC/C=C(\C)CO)O[C@@H]1O[C@H](CO)[C@@H](O)[C@H](O)[C@H]1O | > 700 | > 700 | 700 (≈ 2110 µM) | > 700 | 700 (≈ 2110 µM) | > 700 | 600 (≈ 1810 µM) | – | > 700 | 21.8 |
| CC/C=C\CC(O)C(O)/C=C/C(O)CCCCCCCC(=O)O (centres undefined) | > 700 | > 700 | 600 (≈ 1830 µM) | > 700 | 500 (≈ 1520 µM) | 500 (≈ 1520 µM) | 400 (≈ 1220 µM) | – | > 700 | – |
| CC(=O)/C=C/[C@@]12O[C@]1(C)C[C@@H](O)[C@H](O[C@@H]1O[C@H](CO)[C@@H](O)[C@H](O)[C@H]1O)C2(C)C | > 700 | > 700 | 600 (≈ 1490 µM) | > 700 | 700 (≈ 1740 µM) | > 700 | 500 (≈ 1240 µM) | – | > 700 | 10.9 |
| COc1cc(/C=C/C(=O)NCCc2ccc(O)cc2)ccc1O [N-TRANS-FERULOYL TYRAMINE] | > 700 | – | > 700 | > 700 | 500 (≈ 1600 µM) | > 700 | 500 (≈ 1600 µM) | – | > 700 | – |
| N#C[C@H](O[C@@H]1O[C@H](CO)[C@@H](O)[C@H](O)[C@H]1O)c1ccc(O)cc1 [TAXIPHYLLIN] | > 700 | > 700 | 500 (≈ 1610 µM) | 700 (≈ 2250 µM) | 400 (≈ 1280 µM) | 500 (≈ 1610 µM) | 200 (≈ 642 µM) | > 700 | 600 (≈ 1930 µM) | 0.96 |
